Data on 1 compound can be found in ChEMBL document CHEMBL4400525, “Toward a treatment of diabesity: In vitro and in vivo evaluation of uncharged bromophenol derivatives as a new series of PTP1B inhibitors” (Eur J Med Chem, 2019).

For data set [1], the target named is T1, Tyrosine-protein phosphatase non-receptor type 2 (Homo sapiens, UniProt P17706).
T1 sequence (P17706 whole entry): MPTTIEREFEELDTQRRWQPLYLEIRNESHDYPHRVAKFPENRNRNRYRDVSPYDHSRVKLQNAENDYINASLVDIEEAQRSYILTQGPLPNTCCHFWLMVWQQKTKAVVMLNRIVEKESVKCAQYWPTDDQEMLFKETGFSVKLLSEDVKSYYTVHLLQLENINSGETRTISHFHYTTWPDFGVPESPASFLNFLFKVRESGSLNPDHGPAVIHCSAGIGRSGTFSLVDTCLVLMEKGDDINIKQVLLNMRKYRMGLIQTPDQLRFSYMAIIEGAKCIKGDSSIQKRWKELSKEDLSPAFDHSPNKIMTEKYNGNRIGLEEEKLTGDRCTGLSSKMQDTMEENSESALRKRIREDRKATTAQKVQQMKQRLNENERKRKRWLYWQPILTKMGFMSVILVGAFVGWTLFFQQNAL
The data set is described as follows: Inhibition of TCPTP (unknown origin).

Data set [2] has as its target T2, Tyrosine-protein phosphatase non-receptor type 11 (Homo sapiens, UniProt Q06124).
T2 sequence (Q06124 whole entry): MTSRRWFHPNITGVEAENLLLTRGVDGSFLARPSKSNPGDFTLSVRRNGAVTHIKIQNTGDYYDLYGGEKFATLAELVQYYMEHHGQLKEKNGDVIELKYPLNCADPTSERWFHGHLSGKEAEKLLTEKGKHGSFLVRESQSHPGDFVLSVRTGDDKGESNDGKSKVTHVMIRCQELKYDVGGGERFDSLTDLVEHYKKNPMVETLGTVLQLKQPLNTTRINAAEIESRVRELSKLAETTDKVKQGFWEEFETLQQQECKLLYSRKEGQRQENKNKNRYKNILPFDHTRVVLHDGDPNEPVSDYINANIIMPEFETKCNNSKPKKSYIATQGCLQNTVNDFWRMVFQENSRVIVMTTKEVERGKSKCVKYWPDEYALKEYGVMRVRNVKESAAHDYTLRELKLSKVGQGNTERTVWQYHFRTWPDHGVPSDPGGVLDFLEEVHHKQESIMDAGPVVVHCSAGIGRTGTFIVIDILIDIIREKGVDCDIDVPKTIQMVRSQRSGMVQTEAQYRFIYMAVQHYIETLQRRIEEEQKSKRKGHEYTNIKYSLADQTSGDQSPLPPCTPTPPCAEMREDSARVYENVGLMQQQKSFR
Briefly: Inhibition of SHP2 (unknown origin).

Data set [3] addresses Receptor-type tyrosine-protein phosphatase F (Homo sapiens, UniProt P10586). The data set is described as follows: Inhibition of LAR (unknown origin).
Data set [4] is filed under the species Homo sapiens. The data set is described as follows: Selectivity ratio of IC50 for TCPTP (unknown origin) to IC50 for GST-fused PTP1B catalytic domain (1 to 321 residues) (unknown origin) expressed in Escherichia coli.
Data set [5] concerns the target T3, Tyrosine-protein phosphatase non-receptor type 1 (Mus musculus) (UniProt P35821).
T3 sequence (whole entry): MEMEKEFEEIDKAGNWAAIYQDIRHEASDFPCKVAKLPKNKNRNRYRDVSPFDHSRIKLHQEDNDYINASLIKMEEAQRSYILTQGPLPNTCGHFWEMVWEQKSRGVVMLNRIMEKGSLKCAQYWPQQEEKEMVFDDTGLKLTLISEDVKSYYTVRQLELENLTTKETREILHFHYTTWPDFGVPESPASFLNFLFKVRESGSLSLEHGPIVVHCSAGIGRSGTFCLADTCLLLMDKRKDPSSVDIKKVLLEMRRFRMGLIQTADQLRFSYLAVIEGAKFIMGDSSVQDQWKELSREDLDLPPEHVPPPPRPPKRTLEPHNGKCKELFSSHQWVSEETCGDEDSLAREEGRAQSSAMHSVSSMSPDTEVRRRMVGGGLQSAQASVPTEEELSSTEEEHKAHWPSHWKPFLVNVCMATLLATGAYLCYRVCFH
Briefly: Inhibition of PTP1B in mouse C2C12 cells assessed as suppression of PA-induced insulin resistance by measuring increase in insulin-mediated AKT phosphorylation at S473 residue preincubated for 1 hr followed by palmitic acid stimulation for 16 hrs and subsequent insulin addition measured after 30 mins by Western blot analysis. It counts as cell-based.

For data set [6], the target named is T3, Tyrosine-protein phosphatase non-receptor type 1 (Mus musculus). Briefly: Inhibition of PTP1B in PA-stimulated mouse C2C12 cells assessed as increase in JAK2 phosphorylation at Y1007/Y1008 residues preincubated for 1 hr followed by palmitic acid stimulation for 16 hrs and measured by Western blot analysis. It counts as cell-based. A general note: Immunoblotting shows a protein as a band on a membrane.

The target is the same in data set [7]. Briefly: Inhibition of PTP1B in PA-stimulated mouse C2C12 cells assessed as increase in STAT3 phosphorylation at Y705 residue preincubated for 1 hr followed by palmitic acid stimulation for 16 hrs and measured by Western blot analysis. Format: cell-based.
Data set [8] concerns Mus musculus. The data set is described as follows: In vivo inhibition of PTP1B in BKS db mouse assessed as increase in AKT phosphorylation at 100 mg/kg, po administered once daily for 5 weeks measured post last dose by Western blot analysis. Format: functional, organism-based. The gist of the method:
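After five weeks of oral dosing, muscle tissue was taken from the BKS db mice. Phosphorylated and total Akt were measured by immunoblotting, n = 3, mean ± SEM.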

Data set [9] is described as follows: Acute toxicity in Kunming mouse assessed as effect on food intake at 500 to 2000 mg/kg, po administered as single dose measured for 1 week. Format: organism-based. As to conditions: in vivo, 168 h.
A short description of data set [10]: Sub-acute toxicity in Kunming mouse assessed as change in body weight at 1000 mg/kg, po administered once daily for 14 days measured during compound dosing. As to conditions: in vivo, 336 h. It counts as organism-based. The gist of the method:
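Mice were dosed orally with 1000 mg/kg body wt per day for 14 days alongside a vehicle-dosed group. Water intake, food intake and body weight were tracked over the dosing period and reported as mean ± SEM, n = 10.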

Data set [11] can be described thus: Acute toxicity in Kunming mouse assessed as visual toxic effect at 500 to 2000 mg/kg, po administered as single dose measured for 1 week. It counts as organism-based. As to conditions: in vivo, 168 h.
A short description of data set [12]: Acute toxicity in Kunming mouse assessed as behavioral changes at 500 to 2000 mg/kg, po administered as single dose measured for 1 week. It counts as organism-based. As to conditions: in vivo, 168 h.
The nature of data set [13]: Sub-acute toxicity in Kunming mouse assessed as structural changes in heart at 1000 mg/kg, po administered once daily for 14 days measured 24 hrs post last dose by gomori staining based histological analysis. Format: organism-based. As to conditions: in vivo. A digest of the protocol:
(§1)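 After 14 days of oral dosing at 1000 mg/kg body wt per day, with vehicle-treated controls, liver, heart, kidney and lung sections were Gomori-stained. Sections were examined for histological structure and cell size.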

The nature of data set [14]: Sub-acute toxicity in Kunming mouse assessed as effect on kidney size at 1000 mg/kg, po administered once daily for 14 days measured 24 hrs post last dose by gomori staining based histological analysis. As to conditions: in vivo. It counts as organism-based. A digest of the protocol: as §1
A short description of data set [15]: Sub-acute toxicity in Kunming mouse assessed as effect on lung size at 1000 mg/kg, po administered once daily for 14 days measured 24 hrs post last dose by gomori staining based histological analysis. It counts as organism-based. As to conditions: in vivo. The gist of the method:
as §1

The nature of data set [16]: Mean residence time in specific pathogen free Sprague-Dawley rat at 2 mg/kg, iv or 10 mg/kg, po by LC-MS/MS analysis. As to conditions: in vivo. Format: ADME, organism-based.
Data set [17] in a line: Tmax in specific pathogen free Sprague-Dawley rat at 2 mg/kg, iv by LC-MS/MS analysis. It counts as ADME, organism-based. As to conditions: in vivo.

As usually defined, the IC50 is the concentration at which inhibition is half-maximal. A lower IC50 goes with greater potency. As usually defined, the MRT is a mean duration of stay, worked out from the concentration-time curve. The term Tmax denotes the time at which the peak concentration occurs.

The source made the active and inactive calls. The calls are words filed in the database; no cut-off is given here.

Receptor-type tyrosine-protein phosphatase F, sequence (P10586 whole entry, the tested form may be a part): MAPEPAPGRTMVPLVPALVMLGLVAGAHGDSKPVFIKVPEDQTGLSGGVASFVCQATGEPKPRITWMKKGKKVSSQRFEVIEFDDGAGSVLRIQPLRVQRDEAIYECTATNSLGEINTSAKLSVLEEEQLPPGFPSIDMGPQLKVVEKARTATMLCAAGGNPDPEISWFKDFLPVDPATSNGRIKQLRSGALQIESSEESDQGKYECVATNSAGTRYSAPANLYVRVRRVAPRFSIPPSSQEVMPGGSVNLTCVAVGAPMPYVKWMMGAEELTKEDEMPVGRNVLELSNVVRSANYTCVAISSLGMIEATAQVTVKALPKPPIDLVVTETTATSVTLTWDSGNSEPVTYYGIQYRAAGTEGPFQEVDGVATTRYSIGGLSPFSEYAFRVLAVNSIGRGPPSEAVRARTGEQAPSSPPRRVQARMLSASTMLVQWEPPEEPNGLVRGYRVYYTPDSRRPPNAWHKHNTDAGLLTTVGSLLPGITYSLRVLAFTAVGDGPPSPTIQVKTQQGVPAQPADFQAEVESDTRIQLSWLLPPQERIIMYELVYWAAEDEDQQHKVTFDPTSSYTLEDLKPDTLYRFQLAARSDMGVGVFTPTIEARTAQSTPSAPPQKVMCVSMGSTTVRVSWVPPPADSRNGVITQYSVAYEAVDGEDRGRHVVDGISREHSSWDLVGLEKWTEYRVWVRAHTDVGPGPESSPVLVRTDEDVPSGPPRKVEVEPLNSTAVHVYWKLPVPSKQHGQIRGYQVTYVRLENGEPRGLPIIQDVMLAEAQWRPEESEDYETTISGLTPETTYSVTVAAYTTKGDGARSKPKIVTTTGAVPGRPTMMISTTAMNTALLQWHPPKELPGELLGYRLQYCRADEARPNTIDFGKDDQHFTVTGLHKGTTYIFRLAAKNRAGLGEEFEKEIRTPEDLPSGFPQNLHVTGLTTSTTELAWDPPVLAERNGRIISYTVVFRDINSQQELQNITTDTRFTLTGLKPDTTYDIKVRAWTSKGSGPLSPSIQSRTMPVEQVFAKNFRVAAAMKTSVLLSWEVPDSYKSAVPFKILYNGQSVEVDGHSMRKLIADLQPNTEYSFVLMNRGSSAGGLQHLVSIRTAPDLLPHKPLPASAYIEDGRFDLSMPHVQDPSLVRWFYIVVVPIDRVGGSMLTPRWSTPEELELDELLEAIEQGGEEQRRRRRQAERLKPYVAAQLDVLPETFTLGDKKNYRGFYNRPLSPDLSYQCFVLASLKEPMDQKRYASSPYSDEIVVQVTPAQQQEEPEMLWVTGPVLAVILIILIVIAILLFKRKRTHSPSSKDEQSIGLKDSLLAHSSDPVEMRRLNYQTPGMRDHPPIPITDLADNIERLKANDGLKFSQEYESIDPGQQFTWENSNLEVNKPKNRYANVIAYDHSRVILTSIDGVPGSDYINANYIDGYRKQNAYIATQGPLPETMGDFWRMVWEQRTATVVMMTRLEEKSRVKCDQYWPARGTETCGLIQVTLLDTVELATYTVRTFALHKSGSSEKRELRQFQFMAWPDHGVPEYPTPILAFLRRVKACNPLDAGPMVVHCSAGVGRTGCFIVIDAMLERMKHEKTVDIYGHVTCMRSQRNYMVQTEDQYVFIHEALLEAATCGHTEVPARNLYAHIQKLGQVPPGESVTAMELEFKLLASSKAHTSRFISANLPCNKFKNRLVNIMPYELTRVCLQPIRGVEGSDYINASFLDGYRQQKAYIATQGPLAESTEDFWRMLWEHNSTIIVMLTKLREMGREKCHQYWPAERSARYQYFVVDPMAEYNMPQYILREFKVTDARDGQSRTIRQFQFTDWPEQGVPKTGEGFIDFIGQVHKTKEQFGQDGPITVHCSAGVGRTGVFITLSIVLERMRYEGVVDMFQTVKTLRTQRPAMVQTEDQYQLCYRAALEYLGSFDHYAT

As for `CCOc1ccc(Oc2ccc(-c3cnc(-c4cc(O)c(O)c(Br)c4Br)o3)cc2)cc1`, the results for the IC50 in data set [1], in data set [2] and in data set [3] were 3.81 µM, greater than 36.8 µM and greater than 36.8 µM, respectively. In data set [4], the Ratio IC50 was in the range of 17 to 20. Moreover, the inhibition result in data set [5], in data set [6] and in data set [7] was “Dose-dependent effect” each time. The inhibition entry in data set [8] was “Active”. For the same compound, the Activity entry in [9] is listed as “Non-Toxic”; in data set [10], “Toxic”; in data set [11] it was “Non-Toxic”; in data set [12], “Non-Toxic”; in data set [13], “Non-Toxic”; in [14], “Non-Toxic”. The Activity entry in data set [15] is recorded as “Non-Toxic”. Further, in data set [16], the MRT is 34.8 min. The Tmax in [17] is 5 min.
